Holding throughout (assay type): functional
Conditions in all cases: read-out: Activity

For one test, the system named is MDA-MB-231. Kind of test: Cytotoxicity against human MDA-MB-231 cells assessed as cell viability at 10 ug/mL by SRB assay. An outline of the steps:
(§1)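 SRB assay. Cells were plated at 5000–10 000 cells/well, depending on doubling time, and grown 24 h before compound addition. Compounds were dissolved in MeOH or DMSO and tested at 1 µg per 100 µL well (10 µg/mL) in complete medium for 48 h. Cells were fixed with cold TCA for 30 min on ice, at 10% final for adherent cells and 16% for suspension cells. Plates were stained with 0.4% SRB in 1% acetic acid for 10 min at room temperature, dye was solubilized in 10 mM Tris/KOH pH 10.5, and A550 was read.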

For the next test, the system named is DU-145. Briefly: Cytotoxicity against human DU145 cells assessed as cell viability at 10 ug/mL by SRB assay. The procedure, abridged:
as §1
(The SRB assay estimates cell density from bound dye.)

For another test, the system named is SK-OV-3. Kind of test: Cytotoxicity against human SKOV3 cells assessed as cell viability at 10 ug/mL by SRB assay. An outline of the steps:
as §1

For a further test, the system named is HT-29. Kind of test: Cytotoxicity against human HT-29 cells assessed as cell viability at 10 ug/mL by SRB assay. The procedure, abridged:
as §1

A further test has as its system A549. Briefly: Cytotoxicity against human A549 cells assessed as cell viability at 10 ug/mL by SRB assay. The procedure, abridged:
as §1

A further test deals with CAKI-1. Kind of test: Cytotoxicity against human Caki1 cells assessed as cell viability at 10 ug/mL by SRB assay. The procedure, abridged: as §1
For another test, the system named is SK-MEL-2. Kind of test: Cytotoxicity against human SK-MEL-2 cells assessed as cell viability at 10 ug/mL by SRB assay. An outline of the steps: as §1
Another test relates to K562. Briefly: Cytotoxicity against human K562 cells assessed as cell viability at 10 ug/mL by SRB assay. The procedure, abridged:
as §1

Regarding `COc1ccc([C@@]2(O)c3c(ccc(CC=C(C)C)c3O)NC(=O)[C@@H]2OC)cc1` [PENIPREQUINOLONE], the viability at 10 µg/mL in the test with MDA-MB-231 was found to be 8.4%; in the test on DU-145 it was 30.8%; with SK-OV-3 it was 20.2%; in the test on HT-29, 4%.

In the case of `COc1ccc([C@@]2(O)c3ccccc3NC(=O)[C@H]2O)cc1`, the viability at 10 µg/mL in the test with MDA-MB-231 worked out at 52.9%; in the test with DU-145 it was 50.6%; in the test on SK-OV-3, 44.6%; with HT-29, 58.8%; in the test on A549 it was 56.3%; in the test on CAKI-1 it was 80.3%. Also, the viability at 10 µg/mL is 55.2% with SK-MEL-2 and 52.4% in the test with K562.

On to `COc1ccc([C@@]2(O)c3ccccc3NC(=O)[C@@H]2O)cc1`, for which the viability at 10 µg/mL in the test on MDA-MB-231 was determined as 31.8%; in the test on DU-145, 48.4%; in the test with SK-OV-3 it was 8.1%; with HT-29, 32.8%; in the test with A549 it was 56.8%; in the test with CAKI-1 it was 65.1%. Besides, the viability at 10 µg/mL in the test with SK-MEL-2 was 39%; with K562 it was 36.6%.

Values taken from ChEMBL document CHEMBL1158813, “Diastereomeric quinolinone alkaloids from the marine-derived fungus Penicillium janczewskii” (2005).
